Where a SMILES comes first, the peptide text is derived from it. [ ]: non-standard residue; d: D form.
Tests used:
[1] = species: Cavia porcellus; assay: Efficacy against isolated guinea pig ileum contraction induced by electrical stimulation; type: functional
Procedure, shortened: (§1)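 Electrical field stimulation was applied after 30-40 min equilibration: train 100 ms, pulse width 1 ms, pulse interval 10 ms, supramaximal 20 V. Compounds were added cumulatively at 3-fold steps (0.1 nM to 1 µM), with parallel runs in 10 nM naloxone. Isotonic tension was recorded as % of control […]. Efficacy is the maximal inhibition; EC50 is the half-maximal concentration. Mean ± SEM, 4-6 experiments.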

[2] = biological target: Delta-type opioid receptor (Rattus norvegicus) (UniProt P33533); assay: Inhibition of [3H]naltrindole binding to rat whole brain Opioid receptor delta at 1-10 uM
Procedure, shortened: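 Brain (minus cerebellum) membranes were labelled with [3H]naltrindole as the δ radioligand. […] Mean ± SEM, n experiments.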

[3] = biological target: Mu-type opioid receptor (Rattus norvegicus, UniProt P33535); assay: Inhibition of [3H]DAMGO binding to rat whole brain Opioid receptor mu
Procedure, shortened: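 Rat whole-brain (minus cerebellum) membranes (0.3 mg protein) were incubated with 0.7 nM [3H]DAMGO and peptide (1 nM to 10 µM) for 2 h at 25 °C. Buffer was 50 mM Tris-HCl pH 7.4, 5 mM MgCl2, with protease inhibitors. Nonspecific binding was defined with 10 µM BNTX. Bound ligand was separated by GF/C filtration. Mean ± SEM, ≥3 experiments.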

[4] = species: Cavia porcellus; assay: Inhibition of isolated guinea pig ileum contraction induced by electrical stimulation; type: functional; procedure, shortened: as §1

Chain of Delta-type opioid receptor (Rattus norvegicus) (P33533 whole entry): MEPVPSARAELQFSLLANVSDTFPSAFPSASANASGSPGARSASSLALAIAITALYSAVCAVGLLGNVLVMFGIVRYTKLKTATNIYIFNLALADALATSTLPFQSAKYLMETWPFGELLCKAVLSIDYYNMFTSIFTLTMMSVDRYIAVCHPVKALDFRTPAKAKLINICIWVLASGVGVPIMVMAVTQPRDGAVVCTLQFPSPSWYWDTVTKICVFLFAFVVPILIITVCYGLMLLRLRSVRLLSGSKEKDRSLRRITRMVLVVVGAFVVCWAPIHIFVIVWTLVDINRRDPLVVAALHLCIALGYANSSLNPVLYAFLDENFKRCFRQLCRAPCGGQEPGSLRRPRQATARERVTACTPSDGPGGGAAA
Chain of Mu-type opioid receptor (P33535 whole entry): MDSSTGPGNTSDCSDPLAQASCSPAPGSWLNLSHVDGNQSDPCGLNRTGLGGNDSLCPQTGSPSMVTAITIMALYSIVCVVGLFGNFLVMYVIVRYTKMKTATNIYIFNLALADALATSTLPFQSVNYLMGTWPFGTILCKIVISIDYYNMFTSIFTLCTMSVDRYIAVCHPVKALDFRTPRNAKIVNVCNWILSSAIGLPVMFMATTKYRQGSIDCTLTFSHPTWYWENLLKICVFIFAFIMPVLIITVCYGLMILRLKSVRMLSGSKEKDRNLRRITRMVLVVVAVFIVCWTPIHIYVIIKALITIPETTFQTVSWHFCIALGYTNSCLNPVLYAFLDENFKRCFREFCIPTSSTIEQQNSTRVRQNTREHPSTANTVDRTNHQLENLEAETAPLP

| SMILES | Efficacy [1] [%] | inhibition [2] [%] | Ki [3] [nM] | EC50 [4] [nM] |
| --- | --- | --- | --- | --- |
| CN1CC[C@]23c4c5ccc(O)c4O[C@H]2[C@@H](O)C=C[C@H]3[C@H]1C5 [MORPHINE] | 66 | – | – | – |
| NC(=O)[C@H]1CCCN1C(=O)[C@H](Cc1ccccc1)NC(=O)[C@@H]1CCCN1C(=O)[C@@H](N)Cc1ccc(O)cc1 (H-YPF[dP]-NH2) | – | 23.6 | – | – |
| NC(=O)[C@@H]1CCCN1C(=O)[C@H](Cc1ccccc1)NC(=O)[C@@H]1CCCN1C(=O)[C@@H](N)Cc1ccc(O)cc1 (H-YPFP-NH2) [listing 1 of 2 here] | – | – | 25.6 | 13 |
| NC(=O)[C@@H]1CSC([C@H](Cc2ccccc2)NC(=O)[C@@H]2CCCN2C(=O)[C@@H](N)Cc2ccc(O)cc2)N1 (stereo partly drawn) | 65 | 22.7 | 14.1 | 9.7 |
| NC(=O)[C@@H]1CCCN1C(=O)[C@H](Cc1ccccc1)NC(=O)[C@@H]1CCCN1C(=O)[C@@H](N)Cc1ccc(O)cc1 (H-YPFP-NH2) [listing 2 of 2 here] | 65 | – | – | – |
| CN(C)C(=O)C(CCN1CCC(O)(c2ccc(Cl)cc2)CC1)(c1ccccc1)c1ccccc1 [LOPERAMIDE] | 11 | – | – | 489 |
| NC(=O)[C@@H]1CSC([C@H](Cc2c[nH]c3ccccc23)NC(=O)[C@@H]2CCCN2C(=O)[C@@H](N)Cc2ccc(O)cc2)N1 (stereo partly drawn) | 70 | 67.8 | 178 | 28 |
| NC(=O)[C@@H]1CSC([C@@H](Cc2ccccc2)NC(=O)[C@@H]2CCCN2C(=O)[C@@H](N)Cc2ccc(O)cc2)N1 (stereo partly drawn) | 71 | 42.2 | 290 | 36 |
| NC(=O)[C@@H]1CCCN1C(=O)[C@H](Cc1ccccc1)NC(=O)[C@@H]1CSC([C@@H](N)Cc2ccc(O)cc2)N1 (stereo partly drawn) | 17 | 10.2 | – | – |
| C[C@@H](NC(=O)[C@@H](N)Cc1ccc(O)cc1)C(=O)NCC(=O)N(C)[C@@H](Cc1ccccc1)C(=O)NCCO [DAMGO] | 61 | – | – | 36.2 |

Source: ChEMBL document CHEMBL1143626, “Morphiceptin analogues containing a dipeptide mimetic structure: an investigation on the bioactive topology at the mu-receptor” (J Med Chem, 2005)
